The source of these data is ChEMBL document CHEMBL1938299, “Quinolinone-based agonists of S1P₁: use of a N-scan SAR strategy to optimize in vitro and in vivo activity” (Bioorg Med Chem Lett, 2012).

≈ marks a conversion by molar mass, not a printed value. Some results are limits rather than exact numbers.

As a reminder, the AUC(0-t) is exposure summed from dosing to a finite time, without extrapolation to infinity. The term EC50 denotes the concentration at which the effect is half-maximal. The efflux ratio is a quotient of directional permeabilities that is used to spot active efflux. What is called solubility is how much of the substance goes into solution per volume. What is called Papp is the rate of passage across a membrane or cell layer, normalised by area and donor concentration. As usually defined, the half-life is the time in which the quantity being followed falls by half. As usually defined, the clearance is a measure of how efficiently the substance is removed, as volume per time.

Data set [1] is described as follows: Volume of distribution at steady state in Sprague-Dawley rat at 1 mg/kg, iv. On the set-up: dose 1 mg/kg, route intravenous. The following applies: in vivo, read-out: Vdss. The data set is classed as ADME, organism-based. In a few lines: (§1)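 Single intravenous dose of 1 mg/kg in DMSO vehicle to male Sprague–Dawley rats (N = 3/group). Clearance, steady-state volume of distribution and half-life were determined from plasma levels.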

The nature of data set [2]: AUC (0 to 24 hrs) in Sprague-Dawley rat at 3 mg/kg, po. It is filed as ADME, organism-based, Plasma. On the set-up: time < 24 hr, dose 3 mg/kg, route oral. Particulars: Sprague-Dawley, plasma.
Data set [3] deals with T1, Sphingosine 1-phosphate receptor 1 (Homo sapiens, UniProt P21453). As to the kind of experiment: Agonist activity at human S1P1 receptor expressed in human U2OS cells co-expressing eGFP assessed as receptor internalization into cytoplasm using Hoechst dye staining. The data set is classed as functional, cell-based.
T1 sequence (P21453 whole entry): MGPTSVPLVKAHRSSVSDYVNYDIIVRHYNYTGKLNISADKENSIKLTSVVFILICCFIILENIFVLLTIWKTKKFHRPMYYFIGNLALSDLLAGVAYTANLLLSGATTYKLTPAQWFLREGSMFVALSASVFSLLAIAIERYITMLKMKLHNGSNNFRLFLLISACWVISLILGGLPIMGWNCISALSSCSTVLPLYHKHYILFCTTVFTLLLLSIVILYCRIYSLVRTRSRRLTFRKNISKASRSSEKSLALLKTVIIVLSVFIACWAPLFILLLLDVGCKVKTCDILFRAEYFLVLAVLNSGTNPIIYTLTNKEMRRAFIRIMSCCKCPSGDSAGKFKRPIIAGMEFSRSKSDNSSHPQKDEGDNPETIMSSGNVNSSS
The test system of data set [4] is Rattus norvegicus. The experiment in a line: Ratio of AUC (0 to 24 hrs) at 100 mg/kg, po to AUC (0 to 24 hrs) at 3 mg/kg, po in Sprague-Dawley rat. The data set is classed as ADME, organism-based. Particulars: in vivo. A digest of the protocol:
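Male Sprague–Dawley rats (N = 3/group) each received a single oral dose of 3 or 100 mg/kg, in 20% Captisol, 1% HPMC, 1% Pluronic F68, adjusted to pH 2.0 with MSA.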

Data set [5] deals with Sphingosine 1-phosphate receptor 3 (Homo sapiens, UniProt Q99500). The experiment in a line: Agonist activity at human S1P3 receptor expressed in CHO-K1 cells co-expressing Gq/i5 G-protein assessed as calcium mobilization by FLIPR assay. It is filed as functional, cell-based.
Sequence of Sphingosine 1-phosphate receptor 3 (Q99500 whole entry): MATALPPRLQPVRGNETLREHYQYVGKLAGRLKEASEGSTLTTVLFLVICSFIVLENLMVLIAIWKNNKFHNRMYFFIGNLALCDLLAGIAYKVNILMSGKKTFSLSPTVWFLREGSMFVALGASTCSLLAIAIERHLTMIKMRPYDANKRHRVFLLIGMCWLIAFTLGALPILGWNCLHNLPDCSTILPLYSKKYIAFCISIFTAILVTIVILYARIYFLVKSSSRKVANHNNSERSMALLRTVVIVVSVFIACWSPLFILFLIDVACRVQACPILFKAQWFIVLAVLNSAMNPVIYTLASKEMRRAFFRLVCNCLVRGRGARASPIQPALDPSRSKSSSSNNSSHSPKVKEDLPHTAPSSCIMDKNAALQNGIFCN
Data set [6] is described as follows: Efflux ratio of permeability in pig LLC-PK1 cells. The data set is classed as ADME, cell-based, Sus scrofa. In a few lines: (§2)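 LLC-PK1 porcine proximal tubule cell monolayers; apparent permeability (Papp) of test compound through the cells measured, along with efflux ratio.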
A short description of data set [7]: AUC (0 to 24 hrs) in Sprague-Dawley rat at 100 mg/kg, po. It is filed as ADME, organism-based. On the set-up: time < 24 hr, dose 100 mg/kg, route oral. Particulars: plasma.
A short description of data set [8]: Plasma concentration in Lewis rat at 0.3 mg/kg, po after 24 hrs. It is filed as ADME, organism-based. Also on record: dose 0.3 mg/kg, route oral. A digest of the protocol: (§3)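 Female Lewis rats (N = 5/group) given a single oral dose (0.30, 1.0 or 3.0 mg/kg) in 20% Captisol or HPBCD, 1% HPMC, 1% Pluronic F68, pH 2.0 with MSA. At 24 h, blood lymphocytes were counted as percent of vehicle control and total plasma compound measured. Significance by ANOVA/Dunnett's test versus vehicle.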

Data set [9] in a line: Plasma concentration in Lewis rat at 3 mg/kg, po after 24 hrs. It is filed as ADME, organism-based. Also on record: dose 3 mg/kg, route oral. A digest of the protocol: as §3
The nature of data set [10]: Solubility of the compound in simulated intestinal fluid at pH 7.4. It is filed as physicochemical. A digest of the protocol: (§4)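 Compound solubility measured separately in 0.010 M aqueous HCl, in PBS at pH 7.4, and in simulated intestinal fluid.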
A short description of data set [11]: Oral bioavailability in Sprague-Dawley rat at 3 mg/kg. The data set is classed as ADME, organism-based. Particulars: Sprague-Dawley, in vivo. A digest of the protocol:
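Bioavailability in male Sprague–Dawley rats (N = 3/group), calculated from AUC0–∞ values obtained after a 1 mg/kg iv dose (DMSO vehicle) and a 3 mg/kg po dose (20% Captisol, 1% HPMC, 1% pluronic F68, pH 2.0 with MSA).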

A short description of data set [12]: Solubility of the compound in 0.010 M aqueous hydrogen chloride at pH 7.4. The data set is classed as physicochemical. Particulars: in the assay text read “hydrogen chloride” for “hydrogen chloride at pH 7.4”. A digest of the protocol: as §4
Data set [13] can be described thus: Plasma protein binding in rat. The data set is classed as ADME, cell-free. Particulars: read-out: PPB (converted). A digest of the protocol:
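Rat plasma protein binding measured in vitro, with bound and free compound separated by ultracentrifugation; reported as percent bound.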

In data set [14] the test system is Rattus norvegicus. The experiment in a line: Immunosuppressive activity in Lewis rat assessed as reduction in circulating peripheral lymphocyte count at 3 mg/kg, po after 24 hrs relative to control. On the set-up: scale not given: the % may be the effect or the level left. The data set is classed as functional. In a few lines:
as §3

Data set [15] concerns the target T1, Sphingosine 1-phosphate receptor 1. As to the kind of experiment: Agonist activity at human S1P1 receptor expressed in human U2OS cells co-expressing eGFP assessed as receptor internalization into cytoplasm using Hoechst dye staining relative to 1-(4-(6-benzylbenzofuran-2-yl)-3- fluorobenzyl)azetidine-3-carboxylic acid. It is filed as functional, cell-based.

The test system of data set [16] is Rattus norvegicus. As to the kind of experiment: Immunosuppressive activity in Lewis rat assessed as reduction in circulating peripheral lymphocyte count at 1 mg/kg, po after 24 hrs relative to control. The data set is classed as functional. On the set-up: scale not given: the % may be the effect or the level left. A digest of the protocol:
as §3

Data set [17] can be described thus: Solubility of the compound in phosphate-buffered saline at pH 7.4. It is filed as physicochemical. A digest of the protocol:
as §4

A short description of data set [18]: Plasma concentration in Lewis rat at 1 mg/kg, po after 24 hrs. It is filed as ADME, organism-based. On the set-up: dose 1 mg/kg, route oral. A digest of the protocol:
as §3

Data set [19] in a line: Apparent permeability of the compound in pig LLC-PK1 cells. The data set is classed as ADME, cell-based, Sus scrofa. A digest of the protocol: as §2
A short description of data set [20]: Intrinsic clearance in rat liver microsomes assessed per mg of protein after 30 mins. The following applies: read-out: CLH. It is filed as ADME, Microsome. A digest of the protocol:
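Test compound incubated with rat liver microsomes for 30 min. Percent turnover measured and used to estimate intrinsic clearance.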

Data set [21] concerns Rattus norvegicus. As to the kind of experiment: Immunosuppressive activity in po dosed Lewis rat assessed as reduction in circulating peripheral lymphocyte count after 24 hrs. It is filed as functional, organism-based. In a few lines:
as §3

Data set [22] in a line: Half life in Sprague-Dawley rat at 1 mg/kg, iv. It is filed as ADME, organism-based. Also on record: dose 1 mg/kg, route intravenous. The following applies: in vivo. In a few lines: as §1
Data set [23] in a line: Clearance in Sprague-Dawley rat at 1 mg/kg, iv. The data set is classed as ADME, organism-based. Particulars: Sprague-Dawley, in vivo. Also on record: dose 1 mg/kg, route intravenous. In a few lines: as §1

`Cn1cc(C(=O)Nc2ccc(-c3ccccc3)c(C(F)(F)F)n2)c(=O)c2cnccc21`: the Vd in data set [1] was 5.1 L/kg. In addition, the exposure AUC(0-t) at 24 h in data set [2] came out at 12000 ng·h/mL; in [7], 130000 ng·h/mL. Further, the figures for the EC50 in [3] and in [5] were 0.02 µM and above 2.5 µM, respectively. The “Ratio AUC” value in the data set with Rattus norvegicus [4] came out at 11. Moreover, the efflux ratio in data set [6] came out at 1. Also, the results for the concentration at 24 h in data set [8], in data set [9] and in data set [18] were 47 ng/mL, 640 ng/mL and 130 ng/mL, respectively. The figures for the solubility in [10], in data set [12] and in data set [17] were 10 µg/mL (≈ 23.6 µM), below 1 µg/mL and 2.4 µg/mL (≈ 5.66 µM), respectively. In addition, in data set [11], the bioavailability stood at 110%. For the same compound, the fraction unbound in [13] was 0.02. Further, the Activity in the data set with Rattus norvegicus [14] was -76%; in the data set on Rattus norvegicus [16] it was -67%; with Rattus norvegicus [21] it was “Dose-dependent effect”. For the same compound, the Efficacy in data set [15] worked out at 120%. Also, the apparent permeability coefficient (Papp) in data set [19] came to 6.7 ×10⁻⁶ cm/s. In addition, the microsomal CLint in data set [20] is below 14 µL/min/mg. In addition, the half-life in [22] was 24 h. In [23], this compound showed a clearance of 2.5 mL/min/kg.

For `CCCCCCCCCCCCC/C=C/[C@@H](O)[C@@H](N)COP(=O)(O)O`, the half-maximal effective concentration (EC50) in [3] came out at 0.018 µM. Moreover, the Efficacy in [15] was 91%.

For `Cn1cc(C(=O)Nc2cc(C(F)(F)F)c(-c3ccccc3)cn2)c(=O)c2ccccc21`, the results for the EC50 in data set [3] and in data set [5] were 1.1 µM and above 2.5 µM, respectively. For the same compound, the Efficacy in data set [15] was determined as 59%. Also, the apparent permeability (Papp) in data set [19] is below 1 ×10⁻⁶ cm/s. Also, the microsomal CLint in [20] was below 14 µL/min/mg.

Regarding `Cn1cc(C(=O)Nc2ccc(-c3ccccn3)c(C(F)(F)F)n2)c(=O)c2cnccc21`, the 50% effective concentration (EC50) is 0.21 µM in data set [3] and above 2.5 µM in data set [5]. Also, the efflux ratio in data set [6] was 1. The solubility in data set [10] was 5.8 µg/mL (≈ 13.6 µM); in [12], above 200 µg/mL; in data set [17], 3 µg/mL (≈ 7.05 µM). The Efficacy in data set [15] came out at 130%. The Activity in the data set with Rattus norvegicus [16] is -32%. The compound further returned a concentration at 24 h in data set [18] of 140 ng/mL. The Papp in data set [19] was determined as 15 ×10⁻⁶ cm/s. The microsomal CLint in [20] was below 14 µL/min/mg.

As for `Cn1cc(C(=O)Nc2ccc(-c3ccncc3)c(C(F)(F)F)c2)c(=O)c2ccccc21`, the EC50 in [3] was 0.45 µM; in data set [5], above 2.5 µM. The efflux ratio in data set [6] is 1.5. Besides, the solubility in data set [10] is 12 µg/mL (≈ 28.3 µM); in data set [12] it was 6.4 µg/mL (≈ 15.1 µM); in [17], 7.9 µg/mL (≈ 18.7 µM). In addition, the Efficacy in [15] was found to be 110%. For the same compound, the apparent permeability coefficient (Papp) in data set [19] was 15 ×10⁻⁶ cm/s. In addition, the microsomal CLint in [20] worked out at 44 µL/min/mg.

Consider `Cn1cc(C(=O)Nc2ccc(-c3ccccc3)c(C(F)(F)F)c2)c(=O)c2ccncc21`, for which the EC50 in data set [3] is 0.029 µM; in [5], above 2.5 µM. Moreover, the efflux ratio in data set [6] turned out to be 1. The solubility is 6.1 µg/mL (≈ 14.4 µM) in data set [10], below 1 µg/mL in data set [12] and 2.6 µg/mL (≈ 6.14 µM) in data set [17]. Also, the Efficacy in [15] stood at 120%. The Activity in the data set with Rattus norvegicus [16] is recorded as -36%. This compound also showed a concentration at 24 h in data set [18] of 140 ng/mL. Further, in data set [19], the apparent permeability coefficient (Papp) came to 3.4 ×10⁻⁶ cm/s. Further, the microsomal CLint in data set [20] is below 14 µL/min/mg.

For the compound `Cn1cc(C(=O)Nc2cnc(-c3ccccc3)c(C(F)(F)F)c2)c(=O)c2ccccc21`, the concentration for a half-maximal effect (EC50) in data set [3] was 2.9 µM; in data set [5], above 2.5 µM. For the same compound, in [6], the efflux ratio turned out to be 1.9. Moreover, the figures for the solubility in data set [10], in data set [12] and in data set [17] were 13 µg/mL (≈ 30.7 µM), below 1 µg/mL and below 1 µg/mL, respectively. Further, the Efficacy in data set [15] is 170%. In data set [19], the apparent permeability (Papp) came to 11 ×10⁻⁶ cm/s. Moreover, the microsomal CLint in [20] is below 14 µL/min/mg.

Consider `Cn1cc(C(=O)Nc2ccc(-c3ccccc3)c(C(F)(F)F)c2)c(=O)c2cccnc21`, for which the concentration giving a half-maximal response (EC50) in [3] is 0.19 µM; in [5], above 2.5 µM. Moreover, the efflux ratio in data set [6] came to 1.7. Moreover, the solubility in data set [10] was 5.9 µg/mL (≈ 13.9 µM); in [12], below 1 µg/mL; in data set [17], below 1 µg/mL. Also, the Efficacy in data set [15] was 100%. Further, in data set [19], the Papp was determined as 2.2 ×10⁻⁶ cm/s. For the same compound, in [20], the microsomal CLint is below 14 µL/min/mg.
